Test results: ChEMBL document CHEMBL1137826, “A new class of acyclic 2-alkyl-1,1,2-triaryl (Z)-olefins as selective cyclooxygenase-2 inhibitors” (J Med Chem, 2004)

What was measured:
[1] = biological target: T1, Prostaglandin G/H synthase 1 (Ovis aries, UniProt P05979); assay: In vitro inhibition of ovine prostaglandin G/H synthase 1
T1 sequence (P05979 whole entry): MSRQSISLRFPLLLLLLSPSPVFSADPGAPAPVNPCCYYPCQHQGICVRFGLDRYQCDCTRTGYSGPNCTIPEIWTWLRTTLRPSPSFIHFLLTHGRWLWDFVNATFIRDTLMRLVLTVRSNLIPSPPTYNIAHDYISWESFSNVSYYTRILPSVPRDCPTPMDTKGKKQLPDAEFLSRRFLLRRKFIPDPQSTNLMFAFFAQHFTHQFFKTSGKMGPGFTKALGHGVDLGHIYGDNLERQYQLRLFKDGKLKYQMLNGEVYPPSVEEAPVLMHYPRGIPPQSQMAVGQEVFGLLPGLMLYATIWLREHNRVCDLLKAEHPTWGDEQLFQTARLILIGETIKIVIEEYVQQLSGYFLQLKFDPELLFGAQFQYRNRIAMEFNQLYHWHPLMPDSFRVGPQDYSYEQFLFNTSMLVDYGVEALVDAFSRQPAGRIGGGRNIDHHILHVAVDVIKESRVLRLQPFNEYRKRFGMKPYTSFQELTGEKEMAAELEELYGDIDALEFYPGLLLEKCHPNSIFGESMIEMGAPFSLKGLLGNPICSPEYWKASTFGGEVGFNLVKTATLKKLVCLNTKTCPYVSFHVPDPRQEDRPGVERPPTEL

[2] = test system: Rattus norvegicus; assay: Percent inhibition of 4% sodium chloride-induced abdominal constriction in rat after 60 min of 5 mg/kg oral dose of the compound; type: functional; details: Abdomen, 1 h
Outline: (§1)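 Test compound given to rats orally at 5 mg/kg before 4% NaCl-induced writhing (abdominal constriction).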

[3] = biological target: T2, Prostaglandin G/H synthase 2 (Rattus norvegicus) (UniProt P35355)
T2 sequence (whole entry): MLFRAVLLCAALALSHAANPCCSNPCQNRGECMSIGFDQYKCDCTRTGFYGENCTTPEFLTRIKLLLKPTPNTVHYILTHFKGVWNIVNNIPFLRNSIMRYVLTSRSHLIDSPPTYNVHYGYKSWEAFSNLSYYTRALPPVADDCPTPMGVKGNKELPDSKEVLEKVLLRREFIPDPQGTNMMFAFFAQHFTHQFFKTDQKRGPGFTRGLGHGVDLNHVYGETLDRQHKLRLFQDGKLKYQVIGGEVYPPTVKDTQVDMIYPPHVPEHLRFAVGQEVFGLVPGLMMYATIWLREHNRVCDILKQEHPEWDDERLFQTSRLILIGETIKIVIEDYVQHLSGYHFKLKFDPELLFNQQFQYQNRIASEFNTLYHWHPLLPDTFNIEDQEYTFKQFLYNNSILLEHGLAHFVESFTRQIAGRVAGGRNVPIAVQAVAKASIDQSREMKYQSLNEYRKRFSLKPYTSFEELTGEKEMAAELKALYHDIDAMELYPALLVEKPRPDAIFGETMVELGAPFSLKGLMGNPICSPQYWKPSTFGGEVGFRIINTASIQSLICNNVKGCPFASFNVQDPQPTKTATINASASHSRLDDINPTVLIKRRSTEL

[4] = test system: Rattus norvegicus; assay: Percent inhibition of 4% sodium chloride-induced abdominal constriction in rat after 30 min of 5 mg/kg oral dose of the compound; type: functional; details: Abdomen, 0.5 h; outline: as §1
[5] = species: Rattus norvegicus; assay: animal or person; details: Abdomen, po, 0.5 h, read-out: Inhibition

Row | IC50 [1] | ID50 [3] | SMILES | inhibition in vivo at 5 mg/kg [2] | inhibition in vivo at 5 mg/kg [4] | inhibition in vivo at 50 mg/kg [5]
1 | > 100 µM | – | CCC/C(=C(\c1ccccc1)c1ccc(S(C)(=O)=O)cc1)c1ccccc1 | – | – | –
2 | 30 µM | – | CCCC/C(=C(\c1ccccc1)c1ccc(S(C)(=O)=O)cc1)c1ccccc1 | – | – | –
3 | 0.25 µM | 1.3 mg/kg | CC/C(=C(\c1ccccc1)c1ccc(S(C)(=O)=O)cc1)c1ccc(OC(C)=O)cc1 | 57.5% | 60% | –
4 | – | – | Cc1ccc(-c2cc(C(F)(F)F)nn2-c2ccc(S(N)(=O)=O)cc2)cc1 [CELECOXIB] | – | – | 69.3%
5 | > 100 µM | – | CCCC/C(=C(\c1ccccc1)c1ccc(S(C)(=O)=O)cc1)c1ccc(OC(C)=O)cc1 | – | – | –
6 | > 100 µM | 1.1 mg/kg | CCCCCC/C(=C(\c1ccccc1)c1ccc(S(C)(=O)=O)cc1)c1ccccc1 | 35.4% | 33.3% | –
7 | > 100 µM | 1.9 mg/kg | CC/C(=C(\c1ccccc1)c1ccc(S(C)(=O)=O)cc1)c1ccccc1 | 50% | 38.8% | –
8 | > 100 µM | – | CCCCCCCC/C(=C(\c1ccccc1)c1ccc(S(C)(=O)=O)cc1)c1ccccc1 | – | – | –
